Screens as filed in PubChem.
Sampled rows, rich in hits. Any-hit rate of the full collection: about 2.4%.
Runt-CBFb FRET = Runt domain-CBFb interaction inhibition | inhibition, % at 20 µM | hit rate 0.46% among 220,000 | Cerulean-Runt/Venus-CBFb FRET ratio 530/480, 1 h | Q01196+Q13951 | AID 1496;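 active = inhibition over about 50% at 20 µM in the single-dose screen, limit read from the data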;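 also: 0% = DMSO wells and 100% = excess unlabeled CBFb competitor control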
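Schedule: protein complex preformed 1 h, compound exposure 1 h, room temperature, dark; test system: Cerulean-labeled Runt domain protein; amount: 100 nM per protein; buffer or medium: Tris 50 mM pH 7.5, KCl, K2SO4, 0.01% BSA; read-out: loss of energy transfer signal; detection: FRET fluorescence; controls: 5 µM unlabeled CBFb as full-inhibition high control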
LANA-H2A inh = blocks KSHV LANA binding to histone H2A/H2B | Q9QR71 | cell-free LANA-H2A/H2B peptide, fluorescence polarization | inhibition, % (no concentration beside the values) | hit rate 0.6% among 320,000 | AID 2629; in the data active = inhibition mostly above about 10%, no sharp cut-off; inactive = mostly below about 6.7%
RanGTP-Imp inh = disruptors of Ran-importin-beta complex formation – biochemical, FRET, CFP-Ran, YFP-importin-beta, homogeneous, primary screen; hit rate 1.1% among 300,000; AID 2216; cell-free CFP-Ran/YFP-importin-beta FRET ratio; inhibition, % (no concentration beside the values);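 active = more than half of the replicate wells show a fall in the fluorescence ratio signal beyond about 16%, limit read from the data, passing the limit was not always enough; inconclusive = exactly half of the replicate wells pass the set limit; inactive = fewer than half of replicates pass the limit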;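 also: 0% = DMSO wells and 100% = Ran loaded with GDP instead of GTP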
EBV gp42 inh = inhibitors of Epstein-Barr virus glycoprotein 42; Fluorescence polarization binding assay, mP read-out; inhibition, % (tested at 21.74 µM); Q1HVG2; hit rate 0.42% among 220,000; AID 1085; in the data active = inhibition above about 50%
Runt-SMMHC FRET = Runt domain-CBFb-SMMHC interaction inhibition. inhibition, % at 20 µM. Cerulean-Runt/Venus-CBFb-SMMHC FRET ratio 530/480, 1 h. Q01196+Q13951. hit rate 0.74% among 220,000;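 active = mean inhibition across duplicate retests at 20 µM reaching about 50%, limit read from the data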;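 also: 0% = DMSO wells and 100% = wells with excess untagged CBFb-SMMHC; inhibitors lower the FRET ratio by blocking Runt binding to CBFb-SMMHC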
MEX-5 binding = C. elegans MEX-5 TCR-2 RNA binding activity | Q9XUB2 | MEX-5/FITC-TCR2 RNA binding, fluorescence polarization; stronger effect = lower value | activity score (negative = inhibition of binding), % at 10 µM | hit rate 0.38% among 300,000;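 active = inhibition past about -25% in most replicates, and total fluorescence under double the plate's negative control median, limit read from the data; inconclusive = replicates evenly split on the limit, or fluorescence at least double controls; inactive = too little inhibition in most replicates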;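 also: 0% = DMSO and -100% = 5 µM competing unlabeled TCR2 RNA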
Target sequence (Q9XUB2 whole entry, looked up): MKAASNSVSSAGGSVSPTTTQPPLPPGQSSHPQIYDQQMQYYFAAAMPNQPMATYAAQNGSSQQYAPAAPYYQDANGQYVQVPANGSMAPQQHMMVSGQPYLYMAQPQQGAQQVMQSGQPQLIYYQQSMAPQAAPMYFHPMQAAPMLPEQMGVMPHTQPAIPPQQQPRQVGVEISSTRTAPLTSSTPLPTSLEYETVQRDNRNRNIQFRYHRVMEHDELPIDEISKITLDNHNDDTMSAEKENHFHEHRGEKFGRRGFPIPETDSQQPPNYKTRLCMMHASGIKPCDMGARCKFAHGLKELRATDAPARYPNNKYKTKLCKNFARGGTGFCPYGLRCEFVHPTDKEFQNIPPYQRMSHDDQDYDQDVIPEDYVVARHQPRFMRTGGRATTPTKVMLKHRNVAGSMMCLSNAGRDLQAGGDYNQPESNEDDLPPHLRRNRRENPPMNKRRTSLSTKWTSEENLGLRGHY
Numbers without * were called inactive; ? = inconclusive; . = no result given; + = active, no number.

SMILES	Runt-CBFb FRET	LANA-H2A inh	RanGTP-Imp inh	EBV gp42 inh	Runt-SMMHC FRET	MEX-5 binding
CC(=O)N(C)/C=C1\Sc2ccccc2C1=O	30	5	?	-39	76*	2
Cc1ccc(S(=O)(=O)CCN2CCC(n3cccc3)CC2)cc1	1	1	-1	-15	-4	-1
COC(=O)CCc1c(C)c(C#N)c2nc3ccccc3n2c1N1CCCC1	13	5	17*	1	62	-3
COc1ccccc1C(=O)NC(=S)Nc1ccccc1N1CCCC1	.	1	4	.	.	0
O=C(NCc1ccccc1)c1ccc2nc(-c3ccco3)c(-c3ccco3)nc2c1	-1	0	25*	2	-46	-1
C/C(=N/NC(=O)c1ccncc1)c1cc2ccc(O)cc2oc1=O	19	87*	.	-101	63*	.
Cc1nnc(SCc2cc(=O)oc3ccc4ccccc4c23)n1Cc1ccccc1	16	1	13	-11	22	-17
CC(=O)Nc1ccc(NC2CCCCC2NS(=O)(=O)c2ccc(Cl)cc2)cc1 (stereo not drawn)	.	1	2	.	.	0
Cc1ccccc1NC(=S)N(CCCN1CCOCC1)Cc1ccccn1	-1	5	-1	6	0	1
CCC/C(=N/NC(=O)c1cccc(Cl)c1)c1ccccc1	-2	14*	-3	-6	-3	0
CSc1nsc(/C=C/Nc2ccc(C)c(C)c2)c1C#N	-1	1	33*	-39	-7	0
Cc1ccc(C(=O)O)cc1-c1ccc(/C=C2\SC(=O)N(CC(=O)Nc3ccccc3)C2=O)o1	11	2	24*	0	88	-19
CN(CC(=O)Nc1cccc(F)c1)C(=O)c1ccc2c(c1)S(=O)(=O)N=C1CCCCCN12	.	1	?	.	.	-2
Cc1ccsc1/C=C(\C(=O)c1ccc(OC(C)C)cc1)c1nc2ccccc2o1	-3	11*	3	-30	-8	3
Cc1cc(/C=C2\SC(=S)N(C)C2=O)c(C)n1-c1ccccc1O	.	2	44*	.	.	-3
Cc1nn(C(C)(C)C)c(NC(=O)c2ccccc2)c1C#N	.	-3	-6	.	.	1
COc1ccc(C=O)c(OC)c1	-1	12*	-3	1	1	-1
CCN1C(=O)c2cccc3c(S(=O)(=O)NCc4ccccn4)ccc1c23	-20	1	23*	2	57	-3
CCCOc1ccc(/C=N/NC(=O)CSc2ccccn2)cc1OC	-1	12*	1	-10	-3	-1
CN(C=[N+](C)C)c1cccc2c1C(=O)c1ccccc1C2=O	-19	12	-3	1	-59	-28*
CCOc1ccc(N(CC(=O)N2CCCCCC2)S(C)(=O)=O)cc1	.	-2	4	.	.	-1
CCOc1ccc(N2C(=O)CC(NCC3CCCO3)C2=O)cc1 (stereo not drawn)	3	-7	?	-12	2	0
O=C(N/N=C/C1CC2C=CC1C2)c1ccccc1O (stereo not drawn)	1	-1	3	7	1	0
C/C(=N\NC(=O)c1ccncc1)c1cc2ccccc2oc1=O	-1	-2	5	-13	-2	-4
O=C(NC(NNc1ccc([N+](=O)[O-])cc1)(C(F)(F)F)C(F)(F)F)c1ccccc1Cl	-1	3	23*	16	-7	0
SMILES	Runt-CBFb FRET	LANA-H2A inh	RanGTP-Imp inh	EBV gp42 inh	Runt-SMMHC FRET	MEX-5 binding
CCCCN(C(=O)C(C)N1C(=O)c2ccccc2C1=O)c1c(N)n(CC(C)C)c(=O)[nH]c1=O (stereo not drawn)	.	14*	.	.	.	.
C[C@H](NC(=O)c1ccc2c(c1)OCO2)c1nnc2ccccn12	.	13	1	.	.	-1
CN(c1cccc(Cl)c1)S(=O)(=O)c1cccc(C(=O)NCc2ccncc2)c1	.	53*	.	.	.	.
CC(NC(=O)CSc1nnc(-c2cccc(S(=O)(=O)N3CCCCC3)c2)o1)C12CC3CC(CC(C3)C1)C2 (stereo not drawn)	-2	-8	3	4	1	-1
CN(C)C(CNC(=O)c1ccc(Cl)c(S(=O)(=O)N2CCCCCC2)c1)c1ccccc1 (stereo not drawn)	.	15*	.	.	.	.
Nc1ccccc1-c1nc2ccccc2[nH]c1=O	.	-4	-1	.	.	1
CCc1nc(SCC(=O)c2ccc3c(c2)OCCO3)c2ccccc2n1	29	-2	12	0	56*	1
CC1=NOC(=O)/C1=C\c1ccc(-c2ccc(Cl)c(C(=O)O)c2)o1	7	.	3	-82	-3	-1
CCCOC(=O)c1ccc(NC(=O)c2ccccc2OC)cc1	-4	-2	-3	-10	0	-1
COCCCn1c(=N)c(C(=O)NCC2CCCO2)cc2c(=O)n3cccc(C)c3nc21 (stereo not drawn)	19	-2	177*	-13	60*	-2
Cc1cccc2cc(C#N)c(NCc3ccccc3)nc12	21	0	?	-10	47	-1
Cc1ccc2nc(NCCCO)nc(-c3ccccc3)c2c1	29	-2	30*	12	59	0
OCCCNc1nc(-c2ccccc2)c2cc(Br)ccc2n1	.	0	33*	.	.	1
O=C1C2CC=C(Cl)CC2C(=O)N1CCc1ccccc1 (stereo not drawn)	-16	0	-5	25	-36	-34*
O=C1CSC(=S)N1/N=C/c1ccc(O)c(O)c1O	39	2	10	70*	43	-88*
CC1CCCC(NC(=O)Cn2cc([N+](=O)[O-])ccc2=O)C1C (stereo not drawn)	.	7	.	.	.	.
CSc1nnc2ccc(-c3cccs3)nn12	0	0	?	5	3	4
CC1(c2ccccc2)NC(=O)N(CC(=O)Nc2ccc(N3CCOCC3)cc2)C1=O (stereo not drawn)	.	-2	.	.	.	.
COc1ccc(CCNC(=O)C2CCCN2C(=O)Nc2cccc(OC)c2)cc1 (stereo not drawn)	.	4	7	.	.	1
Cc1ccc2c(c1)N(S(=O)(=O)c1ccc3c(c1)NC(=O)CC(=O)N3)CCO2	.	.	2	.	.	4
CCOC(=O)C(=O)N=Nc1c(O)n(C)c2ccccc12	1	-3	?	3	-1	-4
COc1ccccc1C(=O)C1Nc2ccccc2-c2nnc(SC)nc2O1 (stereo not drawn)	-1	21*	-3	-30	-6	-1
COc1cc(/C=C/C(=O)OC(C)C(=O)Nc2c(C)n(C)n(-c3ccccc3)c2=O)ccc1O (stereo not drawn)	.	119*	.	.	.	1
